Experimental findings from ChEMBL document CHEMBL3098067, “Novel di-tertiary-butyl phenylhydrazones as dual cyclooxygenase-2/5-lipoxygenase inhibitors: synthesis, COX/LOX inhibition, molecular modeling, and insights into their cytotoxicities” (Bioorg Med Chem Lett, 2014) are described below.

Activity calls are given as the source filed them. The calls are words filed in the database; no cut-off is given here.

A short description of data set [1]: Ratio of IC50 for COX-2 positive mouse APC10.1 cells overexpressing HAS-2 to IC50 for COX-2 positive mouse APC10.1 cells transfected with CD44v6shRNA overexpressing HAS-2. The data set is classed as functional.
Data set [2] deals with HCA-7. The data set is described as follows: Inhibition of hyaluronan-induced CD44v6 in human HCA-7 cells transfected with Has2cDNA assessed as downregulation of 5-LOX protein expression at 5 uM after 24 hrs by Western blotting analysis. The data set is classed as cell-based. The procedure, abridged: (§1)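 HCA7 cells were transiently transfected with Has2 cDNA, grown 72 h, then treated for 24 h. Western blots were probed for CD44v6, COX-1, COX-2 and 5-LOX, with longer exposures used to show COX-2 and 5-LOX. The same blot was reprobed for β-tubulin as a loading control.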
(In western blotting, separated proteins are transferred to a membrane and probed.)

A short description of data set [3]: Cytotoxicity against COX-2 positive mouse APC10.1 cells transfected with CD44v6shRNA overexpressing HAS-2 assessed as growth inhibition after 48 hrs by MTT assay. The data set is classed as functional, cell-based. (In general: Tetrazolium dyes change colour on reduction, which living cells bring about.)
The subject of data set [4] is HT-29. The data set is described as follows: Cytotoxicity against COX-2 positive human HT-29 cells transfected with CD44v6shRNA assessed as growth inhibition after 48 hrs by MTT assay. The data set is classed as functional, cell-based. The settings on record: HT-29, 48 h.
In data set [5] the test system is HT-29. The data set is described as follows: Downregulation of hyaluronan-induced CD44v6 m-RNA expression in human HT-29 cells transfected with Has2cDNA and CD44v6shRNA at 5 uM after 24 hrs by qRT-PCR analysis. The data set is classed as functional, cell-based. The method, boiled down: (§2)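 HT29 cells were transiently transfected with Has2 cDNA alone, or with Has2 cDNA followed by CD44v6 shRNA. They were grown 72 h, then treated for 24 h. CD44v6 mRNA was quantified by qRT-PCR in three independent experiments, each with triplicate samples.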
For orientation: In qPCR the cycle at which signal appears reflects the starting amount.

For data set [6], the system named is HCA-7. The data set is described as follows: Inhibition of hyaluronan-induced CD44v6 in human HCA-7 cells transfected with Has2cDNA assessed as downregulation of COX-1 protein expression at 5 uM after 24 hrs by Western blotting analysis. The data set is classed as cell-based. The procedure, abridged: as §1
In data set [7] the test system is HCA-7. The data set is described as follows: Cytotoxicity against human HCA-7 cells expressing COX-2, 5-LOX, CD44v6 assessed as growth inhibition after 24 hrs by MTT assay. The data set is classed as functional, cell-based. The method, boiled down:
(§3)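 HCA7 and HIEC6 cells were exposed to a range of test concentrations for 24 h. Cytotoxicity was read by MTT assay and expressed as percent growth inhibition, with untreated cells set to 0% inhibition.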

Data set [8] concerns HT-29. The data set is described as follows: Downregulation of hyaluronan-induced CD44v6 m-RNA expression in human HT-29 cells transfected with Has2cDNA at 5 uM after 24 hrs by qRT-PCR analysis. The data set is classed as functional, cell-based. The method, boiled down: as §2
Data set [9] deals with T1, Prostaglandin G/H synthase 1 (Ovis aries, UniProt P05979).
T1 sequence (P05979 whole entry): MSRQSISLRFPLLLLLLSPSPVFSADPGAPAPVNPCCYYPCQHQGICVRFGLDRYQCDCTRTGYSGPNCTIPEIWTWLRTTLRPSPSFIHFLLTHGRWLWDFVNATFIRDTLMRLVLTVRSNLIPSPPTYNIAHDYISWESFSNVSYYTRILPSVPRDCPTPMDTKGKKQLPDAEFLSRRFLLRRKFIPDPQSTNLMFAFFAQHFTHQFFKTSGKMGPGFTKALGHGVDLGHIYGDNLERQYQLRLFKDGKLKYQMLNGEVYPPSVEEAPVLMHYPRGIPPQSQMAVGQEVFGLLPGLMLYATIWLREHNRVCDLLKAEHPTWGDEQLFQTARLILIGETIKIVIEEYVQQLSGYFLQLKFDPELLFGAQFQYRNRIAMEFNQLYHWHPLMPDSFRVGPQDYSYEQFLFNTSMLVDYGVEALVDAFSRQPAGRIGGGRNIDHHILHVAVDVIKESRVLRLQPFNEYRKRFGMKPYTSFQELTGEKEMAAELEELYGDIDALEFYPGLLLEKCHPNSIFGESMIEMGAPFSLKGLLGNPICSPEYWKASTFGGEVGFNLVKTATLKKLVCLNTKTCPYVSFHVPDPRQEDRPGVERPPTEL
The data set is described as follows: Inhibition of ram seminal vesicle COX-1 assessed as conversion of arachidonic acid to PGH2. The procedure, abridged:
(§4)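 Assays used enzyme immobilized in ELISA plates, with activity read by ELISA. IC50 values are given in µM.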

In data set [10] the test system is HCA-7. The data set is described as follows: Inhibition of hyaluronan-induced CD44v6 in human HCA-7 cells transfected with Has2cDNA assessed as downregulation of COX-2 protein expression at 5 uM after 24 hrs by Western blotting analysis. The class given is cell-based. The procedure, abridged: as §1
Data set [11] is described as follows: Cytotoxicity against COX-2, LOX, CD44v6-deficient HIEC6 cells assessed as growth inhibition after 24 hrs by MTT assay. The class given is cell-based. Particulars: human, hiec6, 24 h. The procedure, abridged: as §3
In data set [12] the target is T2, Prostaglandin G/H synthase 2 (Homo sapiens, UniProt P35354).
T2 sequence (P35354 whole entry): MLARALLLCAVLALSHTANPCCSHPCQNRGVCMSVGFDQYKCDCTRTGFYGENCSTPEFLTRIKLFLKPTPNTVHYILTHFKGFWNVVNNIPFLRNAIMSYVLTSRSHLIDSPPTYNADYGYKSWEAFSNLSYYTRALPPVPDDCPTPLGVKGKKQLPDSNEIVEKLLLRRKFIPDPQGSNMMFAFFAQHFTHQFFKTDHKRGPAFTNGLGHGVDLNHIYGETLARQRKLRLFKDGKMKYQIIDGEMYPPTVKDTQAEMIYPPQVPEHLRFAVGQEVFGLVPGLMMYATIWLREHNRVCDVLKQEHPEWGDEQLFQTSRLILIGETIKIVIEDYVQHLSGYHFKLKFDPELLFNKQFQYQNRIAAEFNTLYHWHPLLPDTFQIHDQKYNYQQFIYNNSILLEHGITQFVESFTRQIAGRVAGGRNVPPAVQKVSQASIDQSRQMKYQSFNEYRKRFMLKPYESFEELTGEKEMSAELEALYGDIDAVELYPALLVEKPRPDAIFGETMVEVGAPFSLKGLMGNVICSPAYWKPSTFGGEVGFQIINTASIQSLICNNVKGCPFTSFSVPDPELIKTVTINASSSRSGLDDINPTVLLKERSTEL
The data set is described as follows: Inhibition of COX-2 (unknown origin) by ELISA.

A short description of data set [13]: Cytotoxicity against COX-2 positive human HCA-7 cells assessed as growth inhibition by CellTiter-96 AQueous assay. The class given is functional, cell-based.
Data set [14] relates to SW480. The data set is described as follows: Cytotoxicity against COX-2 negative human SW480 cells assessed as growth inhibition by CellTiter-96 AQueous assay. The class given is functional, cell-based.
Data set [15] is described as follows: Downregulation of hyaluronan-induced CD44v6 protein expression in human HCA-7 cells transfected with Has2cDNA at 5 uM after 24 hrs by Western blotting analysis. The data set is classed as functional, cell-based. The procedure, abridged: as §1
Data set [16] has as its system HT-29. The data set is described as follows: Ratio of IC50 for COX-2 positive human HT-29 cells to IC50 for COX-2 positive human HT-29 cells transfected with CD44v6shRNA. The data set is classed as functional.
The nature of data set [17]: Ratio of IC50 for COX-2 positive human HCA-7 cells to IC50 for COX-2 positive human HCA-7 cells transfected with CD44v6shRNA. The class given is functional.
Data set [18] is described as follows: Cytotoxicity against COX-2 positive human HCA-7 cells transfected with CD44v6shRNA assessed as growth inhibition after 48 hrs by MTT assay. The data set is classed as functional, cell-based. The settings on record: HCA-7, 48 h.
In data set [19] the target is T3, Polyunsaturated fatty acid 5-lipoxygenase (Homo sapiens, UniProt P09917).
T3 sequence (P09917 whole entry): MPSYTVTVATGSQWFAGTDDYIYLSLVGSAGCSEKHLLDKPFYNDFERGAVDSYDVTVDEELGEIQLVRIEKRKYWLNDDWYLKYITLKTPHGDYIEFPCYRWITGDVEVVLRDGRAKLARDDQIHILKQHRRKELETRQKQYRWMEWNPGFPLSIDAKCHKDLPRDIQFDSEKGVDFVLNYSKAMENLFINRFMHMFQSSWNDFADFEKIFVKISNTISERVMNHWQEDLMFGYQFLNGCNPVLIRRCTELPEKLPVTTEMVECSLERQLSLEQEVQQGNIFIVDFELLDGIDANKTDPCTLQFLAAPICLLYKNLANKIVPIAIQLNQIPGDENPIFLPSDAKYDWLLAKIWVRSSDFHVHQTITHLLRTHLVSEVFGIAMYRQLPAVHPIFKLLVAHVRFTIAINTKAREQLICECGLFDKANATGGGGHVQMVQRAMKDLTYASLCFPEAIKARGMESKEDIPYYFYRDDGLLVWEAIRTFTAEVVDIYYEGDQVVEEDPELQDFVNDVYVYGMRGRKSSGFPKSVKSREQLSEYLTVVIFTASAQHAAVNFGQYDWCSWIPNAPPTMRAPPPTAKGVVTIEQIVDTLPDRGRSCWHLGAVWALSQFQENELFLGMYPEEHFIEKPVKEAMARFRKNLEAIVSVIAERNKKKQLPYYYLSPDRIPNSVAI
The data set is described as follows: Inhibition of 5-LOX (unknown origin) by ELISA. The method, boiled down: as §4

Data set [20] has as its system HT-29. The data set is described as follows: Cytotoxicity against COX-2 positive human HT-29 cells assessed as growth inhibition by CellTiter-96 AQueous assay. The class given is functional, cell-based.
Data set [21] can be described thus: Cytotoxicity against COX-2 positive mouse APC10.1 cells overexpressing HAS-2 assessed as growth inhibition by CellTiter-96 AQueous assay. The data set is classed as functional, cell-based.

What is called IC50 is the midpoint of a concentration-inhibition curve.

For `CC(C)(C)c1cc(/C=N/NC(=O)c2ccccc2O)c(O)c(C(C)(C)C)c1`, the “Ratio IC50” value is recorded as 37.3 in data set [1], 20 in [16] and 21 in data set [17]. The result in [2], in data set [5], in data set [6], in data set [8], in data set [10] and in [15] was Active. Moreover, the IC50 in data set [3] stood at 150 nM; in data set [4], 90 nM; in data set [9], 44.6 µM; in [12], 5.13 µM; in data set [13] it was 1600 nM; in data set [14], 15.5 µM. In addition, the 50% inhibitory concentration (IC50) in [18] came to 78 nM; in data set [19], 8 µM; in data set [20] it was 1800 nM; in data set [21], 5.6 µM. In addition, the “growth inhibition (GI)” value in [7] is “Active”. For the same compound, the Activity entry in [11] is on record as “Non-toxic”.
